The target in assay [1] is T1, 5-hydroxytryptamine receptor 6 (Homo sapiens, UniProt P50406). The assay can be described thus: Displacement of [3H]LSD from human cloned 5HT6 receptor expressed in human HeLa cells. It counts as cell-based. In short, it runs like this:
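Human 5-HT6 receptor cloned and stably expressed in HeLa cells; competition binding with [3H]-LSD as radioligand; Ki values determined in triplicate.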
A general note: Loss of bound radioactivity is the signal in a displacement assay; it reports binding, not function.

Assay [2] has as its target T1, 5-hydroxytryptamine receptor 6. Put plainly: Antagonist activity at human cloned 5HT6 receptor expressed in human HeLa cells assessed as blockage of 5-HT-stimulated cAMP formation after 10 mins by radioimmunoassay. Type of assay: functional, cell-based. In short, it runs like this:
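HeLa cells stably transfected with human 5-HT6 receptor; antagonism read as blockade of 5-HT-stimulated cAMP formation; IC50 and Imax values determined in triplicate.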
On the technique in general: cAMP levels reflect the balance of adenylyl cyclase and phosphodiesterase activity.

T1 sequence (P50406 whole entry): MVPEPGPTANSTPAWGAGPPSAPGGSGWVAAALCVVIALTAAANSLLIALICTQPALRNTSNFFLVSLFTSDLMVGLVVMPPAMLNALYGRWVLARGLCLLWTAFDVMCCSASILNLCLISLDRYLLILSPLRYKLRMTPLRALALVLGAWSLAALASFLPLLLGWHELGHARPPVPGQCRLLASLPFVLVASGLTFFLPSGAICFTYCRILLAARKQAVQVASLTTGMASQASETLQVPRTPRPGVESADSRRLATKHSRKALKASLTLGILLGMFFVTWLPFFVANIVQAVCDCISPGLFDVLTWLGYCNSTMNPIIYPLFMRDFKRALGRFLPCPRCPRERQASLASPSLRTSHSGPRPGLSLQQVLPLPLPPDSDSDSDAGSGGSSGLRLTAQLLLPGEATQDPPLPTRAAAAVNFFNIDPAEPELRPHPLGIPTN

Consider `O=S(=O)(c1cccc2ccccc12)c1cccc2oc(N3CCN(CCCc4ccccc4)CC3)nc12`, for which, in assay [1], the Ki – broadly, the dissociation constant of the complex between target and ligand, obtained from inhibition or displacement – amounted to 0.127 µM.

With `O=S(=O)(c1cccc2ccccc12)c1cccc2oc(N3CCNCC3)nc12`, in assay [2], the IC50 (as a rule, the concentration that gives 50% inhibition) came to 0.096 µM and the Imax was 97%.

Take `O=S(=O)(c1cccc2ccccc12)c1cccc2oc(N3CCN(C4CCCC4)CC3)nc12`: the Ki in assay [1] turned out to be 0.079 µM.

The compound `O=S(=O)(c1ccccc1)c1cccc2oc(N3CCNCC3)nc12` gave a Ki in assay [1] of 0.041 µM.

Take `O=S(=O)(c1cc(Cl)ccc1Cl)c1cccc2oc(N3CCNCC3)nc12`: in assay [2], the IC50 turned out to be 0.117 µM and the Imax came out at 92%.

Regarding `O=S(=O)(c1cccc2ccccc12)c1cccc2nc(N3CCNCC3)oc12`, in assay [1], the Ki was determined as 0.0071 µM. Further, in assay [2], the IC50 is 0.077 µM and the Imax was determined as 96%.

With `O=S(=O)(c1cccc(C(F)(F)F)c1)c1cccc2oc(N3CCNCC3)nc12`, in assay [2], the concentration for half-maximal inhibition (IC50) came to 0.12 µM and the Imax came to 96%.

Turning to `CCN1CCN(c2nc3c(S(=O)(=O)c4cccc5ccccc45)cccc3o2)CC1`, in assay [2], the IC50 is 0.248 µM and the Imax came to 89%.

As for `COc1cccc(S(=O)(=O)c2cccc3oc(N4CCNCC4)nc23)c1`, in assay [2], the IC50 came out at 0.1 µM and the Imax is 92%.

In the case of `CN1CCN(c2nc3c(S(=O)(=O)c4cccc5ccccc45)cccc3o2)CC1`, the affinity in assay [1] corresponds to a Ki of 0.0097 µM. In assay [2], the IC50 is 0.105 µM and the Imax is 83%.

Values taken from ChEMBL document CHEMBL1136861, “Identification of a series of benzoxazoles as potent 5-HT6 ligands” (Bioorg Med Chem Lett, 2009).
